Reference: ChEMBL document CHEMBL1833801, “Natural daucane sesquiterpenes with antiproliferative and proapoptotic activity against human tumor cells” (Bioorg Med Chem, 2011)
Calls of active or inactive are those of the source. No cut-off for these calls is given here.

Columns and labels:
HL-60 = assay: Cytotoxicity against human HL60 cells after 72 hrs by MTT assay; format: functional, cell-based; details: HL-60, 72 h
K562 = assay: Cytotoxicity against human K562 cells after 72 hrs by MTT assay; format: functional, cell-based; details: K562, 72 h
Jurkat [1] = assay: Cytotoxicity against human Jurkat cells after 72 hrs by MTT assay; format: functional, cell-based
A549 = assay: Cytotoxicity against human A549 cells after 72 hrs by MTT assay; format: functional, cell-based; details: A549, 72 h
[2] = Cytotoxicity against human RS4:11 cells after 72 hrs by MTT assay; format: functional, cell-based; details: RS4-11, 72 h
HeLa = assay: Cytotoxicity against human HeLa cells after 72 hrs by MTT assay; format: functional, cell-based
[3] = Cytotoxicity against human SEM cells after 72 hrs by MTT assay; format: functional, cell-based
Jurkat [4] = assay: Cell cycle arrest in human Jurkat cells assessed as accumulation at G2/M phase after 48 hrs using propidium iodide staining by flow cytometry; format: functional, cell-based
How it was run: (§1)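 Exponentially growing Jurkat cells, 2.5×10^5, exposed to 1.25–100 µM for 48 h. Cells fixed in ice-cold 70% ethanol, lysed in buffer with RNase A and 0.1% Triton X-100, stained with propidium iodide. Cell-cycle phases read by flow cytometry. Mean ± SEM of three independent experiments; two-sided Student's t test against control.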

PBL [5] = assay: Cytotoxicity against human PBL after 72 hrs by MTT assay; format: cell-based
How it was run: (§2)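 PBL from healthy donors separated on a density gradient, washed, held at 1.0×10^6 cells/mL in RPMI-1640 with 10% FCS overnight. Non-adherent cells resuspended at 5×10^5 cells/mL. Stimulated cultures received 2.5 µg/mL PHA; resting cultures had none. Compound at several concentrations for 72 h, viability by MTT, IC50 taken. Mean ± SEM of three experiments.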

Jurkat [6] = assay: Cell cycle arrest in human Jurkat cells assessed as decrease in G1 phase phase after 48 hrs using propidium iodide staining by flow cytometry; format: functional, cell-based; how it was run: as §1
Jurkat [7] = assay: Cell cycle arrest in human Jurkat cells assessed as decrease in S phase phase after 48 hrs using propidium iodide staining by flow cytometry; format: functional, cell-based; how it was run: as §1
Jurkat [8] = assay: Induction of apoptosis in human Jurkat cells assessed as increase in late apoptotic cells after 24 hrs by FITC-conjugated annexin V and propidium iodide staining-based flow cytometry; format: functional, cell-based
How it was run: (§3)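 Jurkat cells exposed for 24 and 48 h, over a range of 1.25–100 µM, then co-stained with Annexin-V-FITC and propidium iodide. Read by flow cytometry, excitation 488 nm, emission 525 and 585 nm. Quadrants scored as A+/PI− (early apoptotic) and A+/PI+ (late apoptotic), compared with untreated cells. Mean ± SEM of three independent experiments.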

PBL [9] = assay: Cytotoxicity against PHA-stimulated human PBL after 72 hrs by MTT assay; format: cell-based; how it was run: as §2
Jurkat [10] = assay: Induction of apoptosis in human Jurkat cells assessed as increase in late apoptotic cells after 48 hrs by FITC-conjugated annexin V and propidium iodide staining-based flow cytometry; format: functional, cell-based; how it was run: as §3
Jurkat [11] = assay: Induction of apoptosis in human Jurkat cells assessed as increase in early apoptotic cells after 24 hrs by FITC-conjugated annexin V and propidium iodide staining-based flow cytometry; format: functional, cell-based; how it was run: as §3
Jurkat [12] = assay: Cytotoxicity against human Jurkat cells assessed as cell viability at 25 uM after 48 hrs by MTT assay in presence of 100 uM pan-caspase inhibitor z-VAD; format: functional
How it was run: (§4)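 Jurkat cells exposed to compound for 48 h with or without 100 µM of the pan-caspase inhibitor z-VAD.fmk. Percent viability read by MTT. Mean ± SEM.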

Jurkat [13] = assay: Induction of apoptosis in human Jurkat cells assessed as DNA fragmentation at 12.5 to 50 uM after 48 hrs by agarose gel electrophoresis; format: functional, cell-based
How it was run: (§5)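 Genomic DNA taken from treated Jurkat cells by salting out after 48 h. 1 µg run on 1.5% agarose in TAE at 50 V for 6 h. Gel stained with ethidium bromide and imaged under UV light.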

Jurkat [14] = assay: Cell cycle arrest in human Jurkat cells assessed as accumulation at G1 phase after 48 hrs using propidium iodide staining by flow cytometry; format: functional, cell-based; how it was run: as §1
Jurkat [15] = assay: Cell cycle arrest in human Jurkat cells assessed as accumulation at G1 phase at 50 uM after 48 hrs using propidium iodide staining by flow cytometry; format: functional, cell-based; how it was run: as §1
Jurkat [16] = assay: Induction of apoptosis in human Jurkat cells assessed as late apoptotic cells at 50 uM after 24 hrs by FITC-conjugated annexin V and propidium iodide staining-based flow cytometry relative to control; format: functional; how it was run: as §3
Jurkat [17] = assay: Cytotoxicity against human Jurkat cells assessed as cell viability at 50 uM after 48 hrs by MTT assay in presence of 100 uM pan-caspase inhibitor z-VAD; format: functional; how it was run: as §4
Jurkat [18] = assay: Induction of apoptosis in human Jurkat cells assessed as viable cells at 50 uM after 24 hrs by FITC-conjugated annexin V and propidium iodide staining-based flow cytometry relative to control; format: functional; details: read-out: Activity; how it was run: as §3
Jurkat [19] = assay: Induction of apoptosis in human Jurkat cells assessed as viable cells at 50 uM after 48 hrs by FITC-conjugated annexin V and propidium iodide staining-based flow cytometry relative to control; format: functional; details: read-out: Activity; how it was run: as §3
Jurkat [20] = assay: Induction of apoptosis in human Jurkat cells assessed as necrotic cells at 50 uM after 24 hrs by FITC-conjugated annexin V and propidium iodide staining-based flow cytometry relative to control; format: functional; how it was run: as §3
Jurkat [21] = assay: Induction of apoptosis in human Jurkat cells assessed as early apoptotic cells at 50 uM after 24 hrs by FITC-conjugated annexin V and propidium iodide staining-based flow cytometry relative to control; format: functional; how it was run: as §3
Jurkat [22] = assay: Induction of apoptosis in human Jurkat cells assessed as DNA fragmentation at 25 to 50 uM after 48 hrs by agarose gel electrophoresis; format: functional, cell-based; how it was run: as §5
Jurkat [23] = assay: Induction of apoptosis in human Jurkat cells assessed as necrotic cells at 50 uM after 48 hrs by FITC-conjugated annexin V and propidium iodide staining-based flow cytometry relative to control; format: functional; how it was run: as §3
Jurkat [24] = assay: Induction of apoptosis in human Jurkat cells assessed as late apoptotic cells at 50 uM after 48 hrs by FITC-conjugated annexin V and propidium iodide staining-based flow cytometry relative to control; format: functional; how it was run: as §3
Jurkat [25] = assay: Induction of apoptosis in human Jurkat cells assessed as early apoptotic cells at 50 uM after 48 hrs by FITC-conjugated annexin V and propidium iodide staining-based flow cytometry relative to control; format: functional; how it was run: as §3

Row | SMILES | IC50 (HL-60) | IC50 (K562) | IC50 (Jurkat [1]) | IC50 (A549) | IC50 [2] | IC50 (HeLa) | IC50 [3] | other results
1 | COc1ccc(C(=O)O[C@H]2C=C(C)C(=O)C[C@@]3(C)CC[C@@](O)(C(C)C)[C@H]23)cc1 | 38.9 µM | > 100 µM | 40.5 µM | 31.8 µM | 28.6 µM | 29.7 µM | 28.4 µM | –
2 | COc1ccc(C(=O)O[C@@H]2C=C(C)CC[C@]3(O)[C@H](C(C)C)CC(=O)[C@]23C)cc1 [SIOL ANISATE] | > 100 µM | > 100 µM | > 100 µM | > 100 µM | > 100 µM | > 100 µM | 23.9 µM | –
3 | COc1ccc(C(=O)O[C@H]2CC(C)=C[C@H](O)[C@@]3(C)[C@@H](OC(C)=O)C[C@@](O)(C(C)C)[C@H]23)cc1 | 23 µM | 48.2 µM | 5.9 µM | 79.6 µM | 34.4 µM | 52.9 µM | 18.1 µM | Activity (Jurkat [4]): Dose-dependent effect; IC50 (PBL [5]): 20.5 µM; Activity (Jurkat [6]): Active; Activity (Jurkat [7]): Active; Activity (Jurkat [8]): Dose-dependent effect; IC50 (PBL [9]): 27.2 µM
4 | COc1ccc(C(=O)OCC2=CC[C@@]3(C)CC[C@]4(C(C)C)O[C@]34CC2)cc1 | > 100 µM | > 100 µM | > 100 µM | > 100 µM | 60.9 µM | > 100 µM | 84 µM | –
5 | C/C=C(/C)C(=O)O[C@H]1CC(C)=C[C@@H](OC(=O)/C(C)=C\C)[C@@]2(C)CC[C@@](O)(C(C)C)[C@H]12 | 2.6 µM | 26.5 µM | 7.7 µM | 2.8 µM | 1.7 µM | 4.4 µM | 2.4 µM | Activity (Jurkat [10]): Active; Activity (Jurkat [11]): Dose-dependent effect; Activity (Jurkat [4]): Dose-dependent effect; IC50 (PBL [5]): 22.6 µM; Activity (Jurkat [6]): Active; Activity (Jurkat [7]): Active; Activity (Jurkat [12]): 19%; Activity (Jurkat [13]): Active; IC50 (PBL [9]): 13.7 µM
6 | COc1ccc(C(=O)O[C@H]2CC(C)=C[C@@H](OC(C)=O)[C@@]3(C)[C@@H](OC(C)=O)C[C@@](O)(C(C)C)[C@H]23)cc1 | 83.5 µM | > 100 µM | 62.2 µM | > 100 µM | 42.9 µM | > 100 µM | 32.9 µM | –
7 | COc1ccc(C(=O)O[C@H]2CC(C)=C[C@H](OC(C)=O)[C@]3(C)[C@@H]2[C@](O)(C(C)C)C[C@@H]3O)cc1 | 14.9 µM | 70.4 µM | 9.1 µM | > 100 µM | 26.8 µM | 52.6 µM | 26.5 µM | Activity (Jurkat [14]): Active; Activity (Jurkat [15]): inactive; IC50 (PBL [5]): 30.3 µM; Activity (Jurkat [8]): Dose-dependent effect; IC50 (PBL [9]): 33.7 µM
8 | C=C1C[C@H](OC(=O)c2ccc(O)cc2)[C@@H]2[C@](C)(CC[C@@]2(O)C(C)C)C[C@@H]1O | 43.4 µM | > 100 µM | 55 µM | > 100 µM | 29 µM | > 100 µM | 34.7 µM | –
9 | COc1ccc(C(=O)O[C@H]2CC(C)=C[C@@H](O)[C@@]3(C)[C@@H](OC(C)=O)C[C@@](O)(C(C)C)[C@H]23)cc1 | 24 µM | 85.2 µM | 33.6 µM | > 100 µM | 70.4 µM | > 100 µM | > 100 µM | –
10 | COc1ccc(C(=O)OCC2=CC[C@@]3(C)CCC(C(C)C)=C3CC2)cc1 | 30.7 µM | 67 µM | 25.6 µM | > 100 µM | 44.1 µM | > 100 µM | 25.5 µM | –
11 | COc1ccc(C(=O)O[C@H]2CC(C)=C[C@H](OC(C)=O)[C@@]3(C)[C@@H](OC(C)=O)C[C@@](O)(C(C)C)[C@H]23)cc1 | 11.3 µM | 39.6 µM | 3.3 µM | 23.3 µM | 2.8 µM | 14.5 µM | 15 µM | Activity (Jurkat [14]): Active; Activity (Jurkat [16]): 41.7%; Activity (Jurkat [17]): 13%; viability at 50 µM (Jurkat [18]): 36.5%; viability at 50 µM (Jurkat [19]): 4.7%; Activity (Jurkat [15]): inactive; Activity (Jurkat [20]): 16%; Activity (Jurkat [21]): 5.8%; IC50 (PBL [5]): 6.6 µM; Activity (Jurkat [22]): inactive; Activity (Jurkat [23]): 27.8%; Activity (Jurkat [8]): Dose-dependent effect; Activity (Jurkat [24]): 67.4%; IC50 (PBL [9]): 9.4 µM; Activity (Jurkat [25]): 0.1%
12 | CC1=C[C@H](OC(=O)c2ccc(O)cc2)[C@@H]2[C@](C)(CC[C@@]2(O)C(C)C)CC1=O | 82.5 µM | > 100 µM | 40.5 µM | 14.5 µM | 28.2 µM | 26.1 µM | 24.4 µM | –
13 | COc1ccc(C(=O)O[C@H]2CC(C)=CC[C@@]3(C)CC[C@@](O)(C(C)C)[C@H]23)cc1 [FERUTIDIN] | 20.1 µM | 67.8 µM | 30.5 µM | 31.9 µM | 17.6 µM | > 100 µM | 18.2 µM | –
14 | CC1=CC[C@]2(C)[C@@H]([C@@H](OC(=O)c3ccc(O)cc3)C1)[C@](O)(C(C)C)C[C@@H]2O | 3.5 µM | 95 µM | 40.3 µM | 83.7 µM | 33.4 µM | 56.5 µM | 22.4 µM | –
15 | C/C=C(\C)C(=O)O[C@H]1C[C@@]2(C)O[C@H]2[C@@H](OC(C)=O)[C@@]2(C)CC[C@@](O)(C(C)C)[C@H]12 | > 100 µM | > 100 µM | > 100 µM | > 100 µM | > 100 µM | > 100 µM | > 100 µM | –
